Calls of active or inactive are those of the source. The rule behind the calls is not given here.
Assays:
[1] = molecular target: CDK2/Cyclin A1 (Homo sapiens) (UniProt P24941+P78396); experiment: Inhibition of CDK2/Cyclin A1 (unknown origin) at 1 uM using histone H1 as substrate preincubated for 20 mins followed by 33P-ATP addition and measured after 2 hrs by filter binding method; assay type: protein-complex assay
Summary of the method: (§1)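 Radiometric filter-binding kinase assay at 10 μM ATP in pH 7.5 HEPES buffer with MgCl₂, EGTA, Brij35, BSA, Na₃VO₄, DTT and 1% DMSO. Compound was preincubated with kinase for 20 min at rt, then ³³P-ATP was added and the reaction ran 2 h at rt. Substrate was histone H1 at 20 μM, except myelin basic protein at 20 μM for CDK7/cyclin H and a peptide at 20 μM for CDK9/cyclin T1. Single dose, in duplicate.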

[2] = molecular target: Cyclin-dependent kinase 2/cyclin E1 (Homo sapiens) (UniProt P24864+P24941); experiment: Inhibition of CDK1/Cyclin E (unknown origin) at 1 uM using histone H1 as substrate preincubated for 20 mins followed by 33P-ATP addition and measured after 2 hrs by filter binding method; assay type: protein-complex assay; summary of the method: as §1
[3] = molecular target: Cyclin-dependent kinase 1/cyclin B1 (Homo sapiens) (UniProt P06493+P14635); experiment: Inhibition of CDK1/Cyclin B (unknown origin) at 1 uM using histone H1 as substrate preincubated for 20 mins followed by 33P-ATP addition and measured after 2 hrs by filter binding method; assay type: protein-complex assay; summary of the method: as §1
Chain of Cyclin-dependent kinase 1/cyclin B1 (Homo sapiens) (P06493 whole entry, looked up): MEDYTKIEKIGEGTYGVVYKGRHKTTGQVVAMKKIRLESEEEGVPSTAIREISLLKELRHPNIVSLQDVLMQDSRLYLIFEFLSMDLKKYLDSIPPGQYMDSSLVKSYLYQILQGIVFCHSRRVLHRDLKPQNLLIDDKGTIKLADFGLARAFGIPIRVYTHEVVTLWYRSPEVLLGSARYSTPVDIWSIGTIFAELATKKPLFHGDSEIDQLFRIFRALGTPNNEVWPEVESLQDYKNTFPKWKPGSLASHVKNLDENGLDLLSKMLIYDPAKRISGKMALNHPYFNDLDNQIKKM
Chain of Cyclin-dependent kinase 1/cyclin B1 (Homo sapiens) (P14635 whole entry, looked up): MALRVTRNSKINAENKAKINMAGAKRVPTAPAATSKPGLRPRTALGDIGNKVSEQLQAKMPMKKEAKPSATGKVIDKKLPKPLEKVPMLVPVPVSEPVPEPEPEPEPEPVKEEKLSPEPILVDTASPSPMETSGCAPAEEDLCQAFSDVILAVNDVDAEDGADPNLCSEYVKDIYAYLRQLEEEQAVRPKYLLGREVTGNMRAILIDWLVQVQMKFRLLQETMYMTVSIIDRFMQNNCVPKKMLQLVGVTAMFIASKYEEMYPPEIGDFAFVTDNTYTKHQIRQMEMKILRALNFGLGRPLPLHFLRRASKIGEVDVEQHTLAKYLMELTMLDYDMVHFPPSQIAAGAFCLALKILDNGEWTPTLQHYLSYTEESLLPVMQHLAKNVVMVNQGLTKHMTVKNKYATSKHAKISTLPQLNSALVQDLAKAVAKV

[4] = molecular target: CDK2/Cyclin O (Homo sapiens) (UniProt P24941+P22674); experiment: Inhibition of CDK1/Cyclin-O (unknown origin) at 1 uM using histone H1 as substrate preincubated for 20 mins followed by 33P-ATP addition and measured after 2 hrs by filter binding method; assay type: protein-complex assay; summary of the method: as §1
[5] = molecular target: CDK1/Cyclin A (Homo sapiens) (UniProt P06493+P20248); experiment: Inhibition of CDK1/CyclinA (unknown origin) at 1 uM using histone H1 as substrate preincubated for 20 mins followed by 33P-ATP addition and measured after 2 hrs by filter binding method; assay type: protein-complex assay; summary of the method: as §1
Chain of CDK1/Cyclin A (Homo sapiens) (P06493 whole entry, looked up): as the sequence (P06493 whole entry, looked up) above
Chain of CDK1/Cyclin A (Homo sapiens) (P20248 whole entry, looked up): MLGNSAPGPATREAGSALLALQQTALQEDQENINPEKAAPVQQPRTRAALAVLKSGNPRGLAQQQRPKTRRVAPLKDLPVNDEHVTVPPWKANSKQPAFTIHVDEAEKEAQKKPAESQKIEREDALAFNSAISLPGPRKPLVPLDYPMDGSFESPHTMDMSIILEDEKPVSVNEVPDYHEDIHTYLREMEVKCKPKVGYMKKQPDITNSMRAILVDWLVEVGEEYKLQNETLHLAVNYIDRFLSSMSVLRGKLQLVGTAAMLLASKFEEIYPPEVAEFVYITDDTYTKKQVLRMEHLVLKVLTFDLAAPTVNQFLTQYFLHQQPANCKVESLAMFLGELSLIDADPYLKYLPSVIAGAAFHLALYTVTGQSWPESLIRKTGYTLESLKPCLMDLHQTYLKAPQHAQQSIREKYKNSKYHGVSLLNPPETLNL

[6] = molecular target: Cyclin-dependent kinase 4/cyclin D1 (Homo sapiens) (UniProt P11802+P24385); experiment: Inhibition of CDK4/Cyclin D1 (unknown origin) at 1 uM using RB protein as substrate preincubated for 20 mins followed by 33P-ATP addition and measured after 2 hrs by filter binding method; assay type: protein-complex assay
Summary of the method: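 Radiometric filter-binding assay of CDK4/cyclin D1 using RB protein at 3 μM and ATP at 10 μM in pH 7.5 HEPES buffer with 1% DMSO. Compound was preincubated for 20 min at rt, then ³³P-ATP was added and the reaction ran 2 h at rt, with spotting on P81 paper. Single dose, in duplicate.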

[7] = molecular target: CDK3/Cyclin E (Homo sapiens) (UniProt P24864+Q00526); experiment: Inhibition of CDK3/Cyclin E (unknown origin) at 1 uM using histone H1 as substrate preincubated for 20 mins followed by 33P-ATP addition and measured after 2 hrs by filter binding method; assay type: protein-complex assay; summary of the method: as §1
Chain of CDK3/Cyclin E (Homo sapiens) (P24864 whole entry, looked up): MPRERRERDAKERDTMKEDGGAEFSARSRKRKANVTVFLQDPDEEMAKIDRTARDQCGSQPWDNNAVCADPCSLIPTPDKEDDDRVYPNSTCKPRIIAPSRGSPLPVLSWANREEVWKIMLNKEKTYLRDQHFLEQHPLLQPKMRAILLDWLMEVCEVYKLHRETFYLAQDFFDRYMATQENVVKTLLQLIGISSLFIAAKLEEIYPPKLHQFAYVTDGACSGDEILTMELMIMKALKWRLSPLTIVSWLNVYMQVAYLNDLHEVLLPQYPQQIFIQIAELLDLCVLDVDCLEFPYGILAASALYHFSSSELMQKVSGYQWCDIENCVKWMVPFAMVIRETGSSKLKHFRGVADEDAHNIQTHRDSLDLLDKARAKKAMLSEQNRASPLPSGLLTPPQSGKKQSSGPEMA
Chain of CDK3/Cyclin E (Homo sapiens) (Q00526 whole entry, looked up): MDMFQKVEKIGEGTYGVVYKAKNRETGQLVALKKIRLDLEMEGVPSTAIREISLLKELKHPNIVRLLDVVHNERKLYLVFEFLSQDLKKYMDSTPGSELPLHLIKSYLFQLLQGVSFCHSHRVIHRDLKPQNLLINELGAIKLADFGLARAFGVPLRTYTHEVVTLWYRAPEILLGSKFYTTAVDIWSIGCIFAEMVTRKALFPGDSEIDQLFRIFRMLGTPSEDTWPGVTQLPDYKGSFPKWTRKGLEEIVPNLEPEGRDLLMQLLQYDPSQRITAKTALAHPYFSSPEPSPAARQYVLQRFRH

[8] = molecular target: Cyclin-dependent kinase 5/CDK5 activator 1 (Homo sapiens) (UniProt Q00535+Q15078); experiment: Inhibition of CDK5/p25 (unknown origin) at 1 uM using histone H1 as substrate preincubated for 20 mins followed by 33P-ATP addition and measured after 2 hrs by filter binding method; assay type: protein-complex assay; summary of the method: as §1
Chain of Cyclin-dependent kinase 5/CDK5 activator 1 (Homo sapiens) (Q00535 whole entry): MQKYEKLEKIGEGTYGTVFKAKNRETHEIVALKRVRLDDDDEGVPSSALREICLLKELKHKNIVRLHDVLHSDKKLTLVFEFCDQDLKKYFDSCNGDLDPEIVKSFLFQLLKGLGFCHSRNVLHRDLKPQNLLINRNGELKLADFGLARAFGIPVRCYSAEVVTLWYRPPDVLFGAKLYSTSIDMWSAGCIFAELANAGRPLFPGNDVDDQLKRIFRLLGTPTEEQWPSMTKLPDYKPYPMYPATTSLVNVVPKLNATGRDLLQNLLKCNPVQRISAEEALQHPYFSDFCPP
Chain of Cyclin-dependent kinase 5/CDK5 activator 1 (Homo sapiens) (Q15078 99-307 partner limits assumed): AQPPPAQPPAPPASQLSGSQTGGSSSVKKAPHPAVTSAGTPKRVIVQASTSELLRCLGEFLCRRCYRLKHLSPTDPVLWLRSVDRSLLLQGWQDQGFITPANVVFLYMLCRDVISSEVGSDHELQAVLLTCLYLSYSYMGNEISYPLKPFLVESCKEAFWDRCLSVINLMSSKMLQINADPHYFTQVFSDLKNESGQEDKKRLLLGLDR

[9] = molecular target: Cyclin-dependent kinase 7/ cyclin H (Homo sapiens) (UniProt P51946+P50613); experiment: Inhibition of CDK7/Cyclin H (unknown origin) at 1 uM using myelin basic protein as substrate preincubated for 20 mins followed by 33P-ATP addition and measured after 2 hrs by filter binding method; assay type: protein-complex assay; summary of the method: as §1
Homo sapiens = organism: Homo sapiens; experiment: Inhibition of CDK9/Cyclin T1 (unknown origin) at 1 uM using KTFCGTPEYLAPEVRREPRILSEEEQEMFRDFDYIAD as substrate preincubated for 20 mins followed by 33P-ATP addition and measured after 2 hrs by filter binding method; summary of the method: as §1
[10] = molecular target: CDK2/Cyclin A2 (Homo sapiens) (UniProt P24941+P20248); experiment: Inhibition of human N-terminal GST-tagged CDK2 (1 to 298 residues)/Cyclin A (174 to 432 residues) expressed in Escherichia coli Turner (DE3) cells assessed as reduction in ADP formation at 1 uM using PKTPKKAKKL as substrate by resorufin dye based fluorescence assay
[11] = molecular target: CDK6/cyclin D1 (Homo sapiens) (UniProt P24385+Q00534); experiment: Inhibition of CDK6/Cyclin D1 (unknown origin) at 1 uM using RB protein as substrate preincubated for 20 mins followed by 33P-ATP addition and measured after 2 hrs by filter binding method
CDK2/Cyclin A2 = CDK2/Cyclin A2 (Homo sapiens, UniProt P24941); experiment: Inhibition of human N-terminal GST-tagged CDK2 (1 to 298 residues)/Cyclin A (174 to 432 residues) expressed in Escherichia coli Turner (DE3) cells assessed as reduction in ADP formation using PKTPKKAKKL as substrate by resorufin dye based fluorescence assay
[12] = Permeability across basolateral to apical side in MDCK cells at 1 uM after 2 hrs by LC-MS/MS analysis; assay type: ADME, cell-based, Canis lupus familiaris; conditions: dog
Summary of the method: (§2)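 MDCK monolayers were washed twice with pre-warmed HBSS (10 mM HEPES, pH 7.4) and equilibrated for 30 min at 37 °C. Compound at 1 μM in HBSS (0.5% DMSO final) was added to the apical or the basolateral donor side. After 2 h at 37 °C, donor and receiver samples were quenched in cold methanol with internal standards and analysed by LC-MS/MS. Runs were in duplicate; 100 μM Lucifer Yellow checked monolayer integrity.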

CDK2/Cyclin A1 = CDK2/Cyclin A1 (Homo sapiens, UniProt P24941); experiment: Inhibition of CDK2/Cyclin A1 (unknown origin) using histone H1 as substrate preincubated for 20 mins followed by 33P-ATP addition and measured after 2 hrs by filter binding method; assay type: protein-complex assay
MCF7 = experiment: Antiproliferative activity against human MCF7 cells assessed as reduction in cell viability up to 200 uM after 72 hrs by alamarBlue assay; assay type: functional, cell-based; conditions: dose microM <=200, time 72.0 hrs
Summary of the method: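 MCF-7 cells seeded at 5000 per well and incubated overnight at 37 °C, 5% CO₂, then exposed to 8 concentrations from 0.00256 μM to 200 μM for 72 h. alamarBlue was then added and incubated 90 min at 37 °C. Proliferating cells were read by fluorescence (ex 530 nm, em 590 nm). Staurosporine served as positive control.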

CDK2/Cyclin O = CDK2/Cyclin O (Homo sapiens, UniProt P22674+P24941); experiment: Inhibition of CDK2/Cyclin-O (unknown origin) using histone H1 as substrate preincubated for 20 mins followed by 33P-ATP addition and measured after 2 hrs by filter binding method; assay type: protein-complex assay
[13] = Permeability across apical to basolateral side in MDCK cells assessed as drug recovery at 1 uM after 2 hrs by LC-MS/MS analysis; assay type: ADME, cell-based, Canis lupus familiaris; conditions: dog; summary of the method: as §2
[14] = Apparent permeability across basolateral to apical side in MDCK cells at 1 uM after 2 hrs by LC-MS/MS analysis; assay type: ADME, cell-based, Canis lupus familiaris; conditions: dog; summary of the method: as §2
[15] = Efflux ratio of apparent permeability across basolateral to apical side over apical to basolateral side in MDCK cells at 1 uM after 2 hrs by LC-MS/MS analysis; assay type: ADME, cell-based, Canis lupus familiaris; conditions: dog
Summary of the method: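 MDCK monolayers washed twice with pre-warmed HBSS (10 mM HEPES, pH 7.4) and equilibrated 30 min at 37 °C. 1 μM working solution (0.5% DMSO final) added to apical or basolateral donor side, 37 °C for 2 h, run in duplicate. Donor and receiver samples quenched in cold methanol with internal standards and quantified by LC-MS/MS. Monolayer integrity checked by Lucifer Yellow (100 μM) leakage.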

[16] = Apparent permeability across apical to basolateral side in MDCK cells at 1 uM after 2 hrs by LC-MS/MS analysis; assay type: ADME, cell-based, Canis lupus familiaris; conditions: dog; summary of the method: as §2
[17] = molecular target: Heat shock protein HSP90 (Homo sapiens) (UniProt P07900+P08238); experiment: Inhibition of HSP90 (unknown origin); assay type: protein assay
[18] = molecular target: Cyclin-dependent kinase 2/cyclin E1 (Homo sapiens, UniProt P24941); experiment: Inhibition of CDK2/Cyclin E (unknown origin) using histone H1 as substrate preincubated for 20 mins followed by 33P-ATP addition and measured after 2 hrs by filter binding method; assay type: protein-complex assay

SMILES: Cc1nn(-c2ccccn2)c2c1C(=O)CC(C)C2Br (cis isomer)
- inhibition [1]: inactive
- inhibition [2]: inactive
- inhibition [3]: inactive
- inhibition [4]: inactive
- inhibition [5]: inactive
- inhibition [6]: inactive
- inhibition [7]: inactive
- inhibition [8]: inactive
- inhibition [9]: inactive
- inhibition (Homo sapiens): inactive
- inhibition [10]: inactive
- inhibition [11]: inactive

SMILES: Cc1nn(-c2ccccn2)c2c1C(=O)CC(C)(C)C2Br (stereo not drawn)
- IC50 (CDK2/Cyclin A2): 2.6 µM
- Drug recovery [12]: 49.8%
- IC50 (CDK2/Cyclin A1): 0.134 µM
- Activity (MCF7): inactive
- IC50 (CDK2/Cyclin O): 0.108 µM
- Drug recovery [13]: 52.4%
- Papp B→A at 2 h, 1 µM [14]: 9.52 ×10⁻⁶ cm/s
- Ratio [15]: 0.47
- Papp A→B at 2 h, 1 µM [16]: 20.1 ×10⁻⁶ cm/s
- inhibition [17]: inactive
- IC50 [18]: 0.0274 µM
